According to publication PMC5599134 (Structure (London, England : 1993), 2017):
Ends that are not written are not given here.

Columns and labels:
[1] = target: Snap25b (Synaptosomal-associated protein 25), wild type, full length (human) (UniProt P60880); experiment: ITC
DHHC17 = experiment: Autoacylation of DHHC17 in 17-ODYA metabolic labeling; format: cell-based, human; details: HEK-293T, click chemistry
How it was run: (§1)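 HEK-293T cells (DMEM, 10% FBS, 37°C, 5% CO2) co-transfected with 2 μg GFP-DHHC17 (wild type or mutants) and 0.5 μg EGFP-Snap25b, cysteine-less C4A or empty vector, using PEI-max. At 24 h, cells given serum-free DMEM with 100 μM 17-ODYA for 4 h at 37°C, then lysed in dodecylmaltoside buffer. Click reaction with rhodamine azide/CuSO4/TCEP/TBTA for 1 h at room temperature. In-gel rhodamine fluorescence; anti-GFP and anti-Snap25b blots; bands quantitated.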

Snap25b [2] = format: cell-based, human; details: HEK-293T, 100 μM 17-ODYA, 4 h, 37°C; Rhodamine-azide click; n=3
How it was run: as §1

Snap25b-WT [3] = experiment: In vitro palmitate transfer from NBD-palmitoyl-CoA to Snap25b; format: biochemical, human; details: both in absence and presence of purified Snap25b-WT
ANK17 domain of DHHC17 = target: T1, ANK17 domain of DHHC17 (Homo sapiens, UniProt Q8IUH5); experiment: ITC titration of ANK17-WT with Snap25b species; format: binding; details: for effect of alanine mutation in Snap25b on binding to ANK17 (in words): ITC, ANK17-WT titrated into Snap25b mutants, 25°C, 1X PBS 1 mM DTT
T1 sequence (Q8IUH5 50-288): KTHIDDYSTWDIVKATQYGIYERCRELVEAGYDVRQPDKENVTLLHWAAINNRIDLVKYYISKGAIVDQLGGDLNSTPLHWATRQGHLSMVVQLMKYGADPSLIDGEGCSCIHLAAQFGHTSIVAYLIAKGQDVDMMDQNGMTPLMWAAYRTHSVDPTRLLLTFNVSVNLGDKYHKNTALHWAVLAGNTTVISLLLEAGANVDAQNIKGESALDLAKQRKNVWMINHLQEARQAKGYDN

Snap25b-WT [4] = experiment: Co2+ affinity pull-down of GFP-Snap25b-WT by DHHC17 mutants in HEK-293T cells; format: cell-based, human; details: 24 h co-transfection, Co2+ (Talon) pull down, gel-densitometry
[5] = target: Snap25b_(111–120) peptide (human); experiment: ITC
[6] = target: Snap25b-C4A (cysteine-less mutant), full length (human) (UniProt P60880); experiment: ITC
Snap25b-WT [7] = experiment: ITC titration of ANK17 mutants into full-length Snap25b-WT; format: binding, human; details: ANK17 mutants titrated into Snap25b-WT, 25°C, 1X PBS 1 mM DTT
wild-type Htt = experiment: ITC titration of ANK17-W130A into MBP-Htt1–548; format: binding; details: titrated into MBP-Htt1–548, 25°C, 1X PBS 1 mM DTT
[8] = Size exclusion chromatography; format: physicochemical; details: Superdex-200
How it was run: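 His-tagged protein expressed in E. coli BL21(DE3)-Gold and Ni-NTA purified. Spun at 21000 × g for 20 min at 4°C, then about 200 μL injected onto Superdex-200. Column buffer was 50mM Tris-HCl, 50mM NaCl, 5% glycerol, 1mM DTT for crystallization, or 1X PBS pH 7.4 with 1 mM DTT for ITC. Peak fractions pooled.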

Snap25b [9] = details: palmitoylated enzyme intermediate; ref Greaves et al., 2017; cited from earlier work

ANK17-Y67A (domain or fragment)
fold reduction of affinity against ANK17-WT [1]: 5 fold

DHHC17: full length human DHHC17 palmitoyltransferase (NP_056151)
autoacylation (in words) (DHHC17): did not detect any autoacylation | S-acylation (palmitate transfer) of Snap25b (in words) (Snap25b [2]): readily transfers palmitate to Snap25b | autopalmitoylation with or without Snap25b (in words) (Snap25b-WT [3]): does not appear to get autopalmitoylated to appreciable levels

GVVASQPARV [Snap25b111–120]
Kd (ANK17 domain of DHHC17): ~11 µM

N100A: full length DHHC17 mutant N100A (GFP fusion)
amount of Snap25b pulled down by DHHC17 mutant (in words) (Snap25b-WT [4]): largest decrease in affinity | S-acylation (palmitate transfer) of Snap25b (in words) (Snap25b [2]): severely reduced levels of palmitoylation

P117A: Snap25b alanine mutant P117A (GFP fusion in pull-down)
effect of alanine mutation in Snap25b on binding to ANK17 (in words) (ANK17 domain of DHHC17): largest reduction in binding affinity | effect of alanine mutation in Snap25b on binding to ANK17 (in words) (ANK17 domain of DHHC17; listed as Snap25b-P117A): showed only marginal heat of binding and we could not obtain any fitting of the integrated heats

V113A: Snap25b alanine mutant V113A (GFP fusion in pull-down)
effect of alanine mutation in Snap25b on binding to ANK17 (in words) (ANK17 domain of DHHC17): followed by the V113A and Q116A

W130A: full length DHHC17 mutant W130A (GFP fusion)
amount of Snap25b pulled down by DHHC17 mutant (in words) (Snap25b-WT [4]): largest decrease in affinity | S-acylation (palmitate transfer) of Snap25b (in words) (Snap25b [2]): severely reduced levels of palmitoylation

ankyrin repeat domain of Human DHHC17 (ANK17), wild type (domain or fragment)
Kd [5]: 11 µM | Kd [6]: 3 µM

mutation to phenylalanine: full length DHHC17 with W130 mutated to phenylalanine
S-acylation (palmitate transfer) of Snap25b (in words) (Snap25b [2]): loss of function of W130A can be recovered

B1: DHHC17-C467S: mutation of the cysteine of DHHC domain to serine (protein, UniProt Q8IUH5 1-632, looked up, variant C467S)
Palmitoyltransferase ZDHHC17: MQREEGFNTKMADGPDEYDTEAGCVPLLHPEEIKPQSHYNHGYGEPLGRKTHIDDYSTWDIVKATQYGIYERCRELVEAGYDVRQPDKENVTLLHWAAINNRIDLVKYYISKGAIVDQLGGDLNSTPLHWATRQGHLSMVVQLMKYGADPSLIDGEGCSCIHLAAQFGHTSIVAYLIAKGQDVDMMDQNGMTPLMWAAYRTHSVDPTRLLLTFNVSVNLGDKYHKNTALHWAVLAGNTTVISLLLEAGANVDAQNIKGESALDLAKQRKNVWMINHLQEARQAKGYDNPSFLRKLKADKEFRQKVMLGTPFLVIWLVGFIADLNIDSWLIKGLMYGGVWATVQFLSKSFFDHSMHSALPLGIYLATKFWMYVTWFFWFWNDLNFLFIHLPFLANSVALFYNFGKSWKSDPGIIKATEEQKKKTIVELAETGSLDLSIFCSTCLIRKPVRSKHCGVCNRCIAKFDHHSPWVGNCVGAGNHRYFMGYLFFLLFMICWMIYGCISYWGLHCETTYTKDGFWTYITQIATCSPWMFWMFLNSVFHFMWVAVLLMCQMYQISCLGITTNERMNARRYKHFKVTTTSIESPFNHGCVRNIIDFFEFRCCGLFRPVIVDWTRQYTIEYDQISGSGYQLV
S-acylation (palmitate transfer) of Snap25b (in words) (Snap25b [2]): does not show any appreciable transfer

B2: ANK17-W130A: ANK17 with alanine substitution at position W130 (protein, UniProt Q8IUH5 50-288, looked up, variant W130A)
chain: KTHIDDYSTWDIVKATQYGIYERCRELVEAGYDVRQPDKENVTLLHWAAINNRIDLVKYYISKGAIVDQLGGDLNSTPLHAATRQGHLSMVVQLMKYGADPSLIDGEGCSCIHLAAQFGHTSIVAYLIAKGQDVDMMDQNGMTPLMWAAYRTHSVDPTRLLLTFNVSVNLGDKYHKNTALHWAVLAGNTTVISLLLEAGANVDAQNIKGESALDLAKQRKNVWMINHLQEARQAKGYDN
modifications: ankyrin repeat domain
effect of alanine mutation in ANK17 on binding to full-length Snap25b (in words) (Snap25b-WT [7]): showed only heat of dilution | binding of ANK17 mutant to wild-type Htt (in words) (wild-type Htt): no discernible signs of binding to wild-type Htt

B3: ANK17: cytoplasmic ankyrin repeat domain of human DHHC17, residues K50 to D288 (protein, UniProt Q8IUH5 50-288, looked up, fragment)
chain: KTHIDDYSTWDIVKATQYGIYERCRELVEAGYDVRQPDKENVTLLHWAAINNRIDLVKYYISKGAIVDQLGGDLNSTPLHWATRQGHLSMVVQLMKYGADPSLIDGEGCSCIHLAAQFGHTSIVAYLIAKGQDVDMMDQNGMTPLMWAAYRTHSVDPTRLLLTFNVSVNLGDKYHKNTALHWAVLAGNTTVISLLLEAGANVDAQNIKGESALDLAKQRKNVWMINHLQEARQAKGYDN
modifications: ankyrin repeat domain
size exclusion peak homogeneity (in words) [8]: homogenous and monodisperse peaks

B4: DHHC15: DHHC15 palmitoyl transferase (NM_144969), comparison enzyme (protein, UniProt Q96MV8 1-337, looked up)
Palmitoyltransferase ZDHHC15: MRRGWKMALSGGLRCCRRVLSWVPVLVIVLVVLWSYYAYVFELCLVTVLSPAEKVIYLILYHAIFVFFTWTYWKSIFTLPQQPNQKFHLSYTDKERYENEERPEVQKQMLVDMAKKLPVYTRTGSGAVRFCDRCHLIKPDRCHHCSVCAMCVLKMDHHCPWVNNCIGFSNYKFFLQFLAYSVLYCLYIATTVFSYFIKYWRGELPSVRSKFHVLFLLFVACMFFVSLVILFGYHCWLVSRNKTTLEAFCTPVFTSGPEKNGFNLGFIKNIQQVFGDKKKFWLIPIGSSPGDGHSFPMRSMNESQNPLLANEETWEDNEDDNQDYPEGSSSLAVETET
modifications: 10xHis tag
palmitate transfer to Snap25b (in words) (Snap25b [9]): capable of transferring palmitate to a protein substrate such as Snap25b
